Laboratory results published in the RNAGym collection of RNA variant scans (doi:10.1126/science.aae0568).
This sample holds only a part of the variants without activity.

B1: tRNA (parent)
chain: GUUCCGUUGGCGUAAUGGUAACGCGUCUCCCUCCUAAGGAGAAGACUGCGGGUUCGAGUCCCGUACGGAACG

Variants of: B1
Assay: yeast fitness relative to wild type (ratio to wild type); higher = fitter; tRNA-Arg(CCU), competitive growth, 37 C, YPD
Summary of the method: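 Changes in genotype frequencies gave Darwinian fitness relative to wild type. Frequencies were read by 100-nucleotide paired-end sequencing of gene amplicons before and after pooled Saccharomyces cerevisiae strains, carrying tRNA-Arg(CCU) gene variants at the native locus, were competed in YPD at 37°C for 24 hours in six replicates. A genotype was kept only with ≥ 100 starting reads, and estimates < 0.5 were set to 0.5.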

Variant	yeast fitness
GUUCCGUUGGCGUGAUGGUAACGCGUCUCCCUCCUAAGGAGAAGACUGCGGGCUCGAGUCCCGUACCGAACG [A14G U53C G67C]	≤ 0.5
GUUCCGUUGGCGUUAUGGUAGCGCGUCUCCCUCCUAAGCAGAAGGCUGCGGGUUCGAGUCCCCUACGGAACG [A14U A21G G39C A45G G63C]	≤ 0.5
GUUCCGUUGGCGUUGUGGUACCGCGUCUCCCUCCUAAGGAGAAGACUGCGGGUUCAAGUCCUGUUCGGAACG [A14U A15G A21C G56A C62U A65U]	0.554
GUUCCGUUGGCGUUAUGGUAAAGCGUCACUCUCCUAAGGAGAAGACUGCGGGACCGAGUCCCGUACGGAACG [A14U C22A U28A C30U U53A U54C]	≤ 0.5
GUUCCGUUGGCGUUAUGGUCAGGCGUCUCCGUCCUAAGGAGAAGACAGCGGGUUCGAGUCCCGUACGGAACG [A14U A20C C22G C31G U47A]	≤ 0.5
GUUCCGUUGGCGUUAUGGUAACGCGUCUCCCUCCUAUGGCGGAGACUGCGGGUUCGAGUCCCGUACGGAACG [A14U A37U A40C A42G]	≤ 0.5
GUUCCGUUGGCGUUAUGGUCACGCGUCUCCGUCCUAAGGAGAAGACUGCGGGUUCGAGUCCCGUACGGUACG [A14U A20C C31G A69U]	≤ 0.5
GUUCCGUUGGCGUUCUGGUAACGCGUCUCCCUCCUAAGGGGAAGACUGCGGGUUCCAGUCCCGUACCGAACG [A14U A15C A40G G56C G67C]	≤ 0.5
GUUCCGUUGGCGUUAUGGUAGCGCGUCUCCCUCCUAAGGAGAUGACUGCGGGUUCGACUCCCGUACGGAACG [A14U A21G A43U G58C]	≤ 0.5
GUUCCGUUGGCGUUAUGGUAUCGCGUCUGCCUCCUAAGGAGAAGAUUGCGGGUUCGAGUCCCGUACGGAACG [A14U A21U C29G C46U]	≤ 0.5
GUUCCGUUGGCGUUGUGGUAACGCGUCUCCAUCGUAAGGAGAAGACUGCGGGUUCGAGUCUCGUACGGAACG [A14U A15G C31A C34G C61U]	≤ 0.5
GUUCCGUUGGCGUGAUGGUAACGCGUCUCCCUCCUAAGGAGAAGACUGCGGGUUCGAGACCCGUACGGAACG [A14G U59A]	0.894
GUUCCGUUGGCGUUAUGGUAAUGCGUCUCCCUCCUAAGGAGAAGUCUGCGGGUUCGAGUCCCGUACGGAACG [A14U C22U A45U]	≤ 0.5
GUUCCGUUGGCGUUAUGGUAACGCGUCUCCCUCCUAAGGAGAAGCUUGGGGGUUCGAGUCCCAUACGGAUCG [A14U A45C C46U C49G G63A A70U]	0.661
GUUCCGUUGGCGUUAUGGUAACGCGUCUCCCUCCUAAGGAGAAGUCUGCGGGUUCGACUCCCGUACGGAACG [A14U A45U G58C]	≤ 0.5
GUUCCGUUGGCGUUAUGGUUACGCGUCUCCCUCCUAAGGAGAAGACUGCGGGUUCGAGUCCCGUACAGAACG [A14U A20U G67A]	0.544
GUUCCGUUGGCGUUAUGGUAACGCGUCUCCCUCCUUAGGAGAAGACUGCGGGUUCGAGUCCGGUACGGAACG [A14U A36U C62G]	≤ 0.5
GUUCCGUUGGCGUUAUGGUAUUGCGUCUCCCUCCUAAGGAGAAGACUGCGGGUUCGAGUCCCGUACGGAACG [A14U A21U C22U]	0.527
GUUCCGUUGGCGUUAUGGUAGCGCAUCUCCCUCGUAAGGAGAAGACUGCGGGUUCGUGUCCCGUACGGUACG [A14U A21G G25A C34G A57U A69U]	≤ 0.5

Variant	yeast fitness
GUUCCGUUGGCGUUAUGGUAAGGCGUCUCCCUCCUAAGGAGCAGACUGCGGGUUCGAGUCCCGUAUGGAACG [A14U C22G A42C C66U]	≤ 0.5
GUUCCGUUGGCGUUAUGGUAACGCGUCUCCCUCCUAAGGAGAAGACUGCGGGUUCGAGUCCCGUACGGUACG [A14U A69U]	0.702
GUUCCGUUGGCGUUGUGAUAACGCGUCUCCCUCCUAAGGAGAAGACUGCGGGUUCGAGUCCCGUACGGAACG [A14U A15G G18A]	≤ 0.5
GUUCCGUUGGCGUUAUGGUAACGCGUCUCCCUCCUAAGGAGGGGACUGCGGGUUCGAGUCCCGUAGGGAACG [A14U A42G A43G C66G]	≤ 0.5
GUUCCGUUGGCGUUAUGGUAACGCGUCUCCCUCCUAAGGAGAAGGCUGCGGGUUCGAGUCCCGUACGGAACG [A14U A45G]	0.67
GUUCCGUUGGCGUGAUGGUAACGCGUCUCCCUCCUAAGGAGAAGACUGCGGGUACGAGUCCCGUACGGUACG [A14G U54A A69U]	≤ 0.5
GUUCCGUUGGCGUUAUGGUAACGCGUCUCCCUCCUAAGGAGAAGACUGCGGGUUCGAGUCCCGUGGGGAACG [A14U A65G C66G]	0.788
GUUCCGUUGGCGUUAUGGUAAGGCGUCUCCCUCCUAAGGAGUAGACUGCGGGUUCGAGUCCCGUACGGAACG [A14U C22G A42U]	≤ 0.5
GUUCCGUUGGCGUUAUGGUAACGCGUCUCCCUCCUAAGGAGAUGACUGCGGGUUGGAGUCCCGUACGGAACG [A14U A43U C55G]	0.511
GUUCCGUUGGCGUUAUGGUAAGGCGUCUCCCUCCUAAGGAGAAGACUGCGGGUUCGAGUCCCGUACGGAUCG [A14U C22G A70U]	0.576
GUUCCGUUGGCGUUAUGGUCACGCGUUUCCCUCCCAAGGAGAAGACUACGGGUUCGAGUCCAGUACGGAACG [A14U A20C C27U U35C G48A C62A]	≤ 0.5
GUUCCGUUGGCGUUCUGGUAACGCGUCUCCCUACUAAGCAGAAGACUGCGGGUUCGAGUCCCGUACGGAACG [A14U A15C C33A G39C]	≤ 0.5
GUUCCGUUGGCGUUAUGGUAACGCGUCUCCCUCCUAAGGAGAAGACUGCGGGUUCGCGUGACGUACGGAACG [A14U A57C C60G C61A]	0.601
GUUCCGUUGGCGUUGUGGUAACGCGUCUCCCUUCUAAGGAGCAGACUGCGGGUUCGAGUCCCGUACGGAACG [A14U A15G C33U A42C]	≤ 0.5
GUUCCGUUGGCGUUAUGGUAACGCGUCUCCCUCCUAAGGAGAAGUCUGCGGGUUCGAGUCCCGUACGCAACG [A14U A45U G68C]	≤ 0.5
GUUCCGUUGGCGUUAUGGUAAAGCGUCUCCCUCCUAAGGAGAGGACUGCGGGUUCGAGUCCCGUACGGAACG [A14U C22A A43G]	≤ 0.5
GUUCCGUUGGCGUUAUGGUACCGCGUCUCCCUCCUAAGGAGAAGACUGCGGGUGCGAGUCCCGUACGGAACG [A14U A21C U54G]	≤ 0.5
GUUCCGUUGGCGUUAUGGUAACGCGUCUCCCUCCUAAGGAGAUGGCUGCGGGCUCGAGUCCCGUACGGAACG [A14U A43U A45G U53C]	≤ 0.5
GUUCCGUUGGCGUUAUGGUAACGCGUCUCCCUCCUAAGGCGAAGACUGCGGGUUCGCGUCUCGUACGGAACG [A14U A40C A57C C61U]	≤ 0.5
